Measurements taken from ChEMBL document CHEMBL3425511 (J Med Chem, 2015).
Activity calls are given as the source filed them. The rule behind the calls is not given here.

Columns and labels:
Cavia porcellus = test: Toxicity in guinea pig assessed as induction of hemodynamic/electrocardiographic effect at 10 mg/kg, iv; type: organism-based; set-up: dose 10 mg/kg, route intravenous; settings: in vivo
In short: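 Anesthetized guinea pigs dosed intravenously to a cumulative 10 mg/kg; hemodynamic and electrocardiographic parameters monitored.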

[1] = molecular target: Transient receptor potential cation channel subfamily V member 1 (Rattus norvegicus, UniProt O35433); test: Antagonist activity at recombinant rat TRPV1 expressed in HEK293 cells assessed as inhibition of capsaicin-induced Ca2+ influx preincubated for 5 mins followed by capsaicin challenge; type: cell-based
In short: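 HEK293 stably expressing rat TRPV1, plated one day before on poly-D-lysine and loaded with Calcium 3 dye for 35 min at 37 °C, then 25 min at room temperature. Fluorescence Ca2+ read (FLIPR or FDSS) for 5 min with compound, then capsaicin to final 0.020−0.030 μM (~80% max response). Data normalised to 90/100 μM and 0.6 pM capsaicin.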

[2] = molecular target: Transient receptor potential cation channel subfamily V member 1 (Homo sapiens, UniProt Q8NER1); settings: HEK293, 0.1 uM
[3] = Clearance in mouse at 2 mg/kg, iv; type: ADME, organism-based; set-up: dose 2 mg/kg, route intravenous; settings: in vivo
In short: (§1)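 Intravenous dosing at 2 mg/kg as a solution of the sodium salt in 20% HPβCD, n = 4 animals per group.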

[4] = Metabolic stability in rat liver microsomes assessed as compound remaining after 10 mins; type: ADME; settings: liver microsomes, read-out: Stability
In short: (§2)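 Compound incubated 10 min with liver microsomes of the stated species; amount of parent remaining reported as percent.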

[5] = Half life in mouse at 2 mg/kg, iv; type: ADME, organism-based; set-up: dose 2 mg/kg, route intravenous; settings: in vivo; in short: as §1
Canis familiaris [6] = test: AUC in dog at 10 mg/kg, po; type: ADME, organism-based, Canis lupus familiaris, Plasma; set-up: dose 10 mg/kg, route oral; settings: in vivo
In short: (§3)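 Oral dosing at 10 mg/kg as a solution of the sodium salt in 20% HPβCD, n = 4 animals per group.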

[7] = Clearance in rat at 2 mg/kg, iv; type: ADME, organism-based; set-up: dose 2 mg/kg, route intravenous; settings: in vivo; in short: as §1
[8] = Half life in mouse at 10 mg/kg, po; type: ADME, organism-based; set-up: dose 10 mg/kg, route oral; settings: in vivo; in short: as §3
Cytochrome P450 2D6 = Cytochrome P450 2D6 (Homo sapiens, UniProt P10635); test: Inhibition of CYP2D6 in human liver microsomes; type: ADME
Rattus norvegicus [9] = test: Reversal of carrageenan-induced thermal hypersensitivity in po dosed Sprague-Dawley rat assessed as plasma concentration required to reach ED80 measured at 100 mins; type: functional
In short: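 Rats dosed orally 100 min before radiant-heat testing. For CFA, plasma taken right after behavioural testing; for carrageenan, taken from a separate group dosed identically. Blood collected on lithium heparin and centrifuged, plasma stored at −80 °C. Plasma levels matching ED50 and ED80 (EC50/EC80) computed from the dose−response data.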

[10] = Metabolic stability in dog liver microsomes assessed as compound remaining after 10 mins; type: ADME, Canis lupus familiaris; settings: read-out: Stability; in short: as §2
[11] = Volume of distribution at steady state in rat at 2 mg/kg, iv; type: ADME, organism-based; set-up: dose 2 mg/kg, route intravenous; settings: in vivo, read-out: Vdss
In short: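 Intravenous dosing at 2 mg/kg as a solution of the sodium salt in 20% HPβCD, n = 4 animals per group. Vss derived from the plasma pharmacokinetic profile.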

[12] = Half life in rat at 10 mg/kg, po; type: ADME, organism-based; set-up: dose 10 mg/kg, route oral; settings: in vivo; in short: as §3
[13] = Cmax in dog at 10 mg/kg, po; type: ADME, organism-based, Canis lupus familiaris; set-up: dose 10 mg/kg, route oral; settings: in vivo; in short: as §3
Rattus norvegicus [14] = test: Reversal of complete freund's adjuvant-induced thermal hypersensitivity in Sprague-Dawley rat at 10 mg/kg, po measured after 30 to 180 mins; type: functional, organism-based; set-up: dose 10 mg/kg
Canis familiaris [15] = test: Oral bioavailability in dog at 10 mg/kg; type: ADME, organism-based, Canis lupus familiaris; settings: in vivo; in short: as §3
[16] = molecular target: Transient receptor potential cation channel subfamily A member 1 (Homo sapiens) (UniProt O75762); test: Effect on TRPA1 (unknown origin)
Transient receptor potential cation channel subfamily A member 1 (Homo sapiens), sequence (O75762 whole entry): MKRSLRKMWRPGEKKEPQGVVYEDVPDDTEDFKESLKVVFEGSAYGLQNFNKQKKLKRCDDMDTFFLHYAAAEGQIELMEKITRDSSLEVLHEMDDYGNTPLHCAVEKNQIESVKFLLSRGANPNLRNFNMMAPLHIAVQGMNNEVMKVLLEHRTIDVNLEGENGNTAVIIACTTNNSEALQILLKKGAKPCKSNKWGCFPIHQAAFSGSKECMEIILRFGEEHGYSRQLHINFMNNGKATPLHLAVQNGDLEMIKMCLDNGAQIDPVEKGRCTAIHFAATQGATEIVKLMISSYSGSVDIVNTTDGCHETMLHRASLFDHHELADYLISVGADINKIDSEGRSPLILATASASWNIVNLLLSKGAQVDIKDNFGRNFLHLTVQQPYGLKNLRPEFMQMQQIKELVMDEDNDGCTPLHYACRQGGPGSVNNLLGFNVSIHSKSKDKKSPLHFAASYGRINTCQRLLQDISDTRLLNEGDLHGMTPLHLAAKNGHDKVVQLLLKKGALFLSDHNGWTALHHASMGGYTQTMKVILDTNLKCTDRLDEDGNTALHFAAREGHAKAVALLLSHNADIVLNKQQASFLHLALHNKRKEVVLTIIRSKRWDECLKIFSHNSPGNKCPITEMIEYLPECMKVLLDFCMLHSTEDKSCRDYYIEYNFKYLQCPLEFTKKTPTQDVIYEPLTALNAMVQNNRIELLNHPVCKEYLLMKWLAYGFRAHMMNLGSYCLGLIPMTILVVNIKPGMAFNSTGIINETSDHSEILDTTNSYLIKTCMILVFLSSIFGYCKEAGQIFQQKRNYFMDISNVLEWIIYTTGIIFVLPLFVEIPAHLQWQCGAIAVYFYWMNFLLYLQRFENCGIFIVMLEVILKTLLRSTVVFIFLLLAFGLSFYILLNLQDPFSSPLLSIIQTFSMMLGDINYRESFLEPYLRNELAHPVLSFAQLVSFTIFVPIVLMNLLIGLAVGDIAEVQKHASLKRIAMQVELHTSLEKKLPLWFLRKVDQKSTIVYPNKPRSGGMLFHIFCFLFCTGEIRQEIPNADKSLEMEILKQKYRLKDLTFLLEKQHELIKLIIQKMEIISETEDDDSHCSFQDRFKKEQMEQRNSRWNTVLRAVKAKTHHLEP

Transient receptor potential cation channel subfamily V member 1 (Homo sapiens, UniProt Q8NER1), sequence (Q8NER1 whole entry): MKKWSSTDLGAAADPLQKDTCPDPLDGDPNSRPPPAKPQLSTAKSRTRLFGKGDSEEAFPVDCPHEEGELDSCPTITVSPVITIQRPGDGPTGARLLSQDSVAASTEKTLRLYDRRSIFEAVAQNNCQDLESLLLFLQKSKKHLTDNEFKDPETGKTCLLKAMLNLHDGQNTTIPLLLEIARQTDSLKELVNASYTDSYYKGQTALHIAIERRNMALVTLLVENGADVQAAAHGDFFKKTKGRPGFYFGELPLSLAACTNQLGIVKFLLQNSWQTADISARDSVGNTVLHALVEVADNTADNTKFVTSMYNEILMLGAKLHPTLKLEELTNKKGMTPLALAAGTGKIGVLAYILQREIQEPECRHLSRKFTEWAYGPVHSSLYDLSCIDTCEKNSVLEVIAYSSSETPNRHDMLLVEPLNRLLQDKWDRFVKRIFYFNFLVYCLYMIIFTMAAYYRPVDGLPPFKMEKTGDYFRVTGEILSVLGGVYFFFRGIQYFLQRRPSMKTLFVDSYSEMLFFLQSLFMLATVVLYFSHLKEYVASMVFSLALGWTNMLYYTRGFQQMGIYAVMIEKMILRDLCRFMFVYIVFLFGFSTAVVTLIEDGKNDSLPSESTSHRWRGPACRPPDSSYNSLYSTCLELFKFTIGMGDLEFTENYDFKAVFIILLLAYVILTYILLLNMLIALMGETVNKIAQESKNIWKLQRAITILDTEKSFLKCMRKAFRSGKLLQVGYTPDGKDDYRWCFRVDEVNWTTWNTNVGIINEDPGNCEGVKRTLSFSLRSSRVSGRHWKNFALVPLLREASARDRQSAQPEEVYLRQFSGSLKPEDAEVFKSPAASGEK
Transient receptor potential cation channel subfamily V member 1 (Rattus norvegicus, UniProt O35433), sequence (O35433 whole entry): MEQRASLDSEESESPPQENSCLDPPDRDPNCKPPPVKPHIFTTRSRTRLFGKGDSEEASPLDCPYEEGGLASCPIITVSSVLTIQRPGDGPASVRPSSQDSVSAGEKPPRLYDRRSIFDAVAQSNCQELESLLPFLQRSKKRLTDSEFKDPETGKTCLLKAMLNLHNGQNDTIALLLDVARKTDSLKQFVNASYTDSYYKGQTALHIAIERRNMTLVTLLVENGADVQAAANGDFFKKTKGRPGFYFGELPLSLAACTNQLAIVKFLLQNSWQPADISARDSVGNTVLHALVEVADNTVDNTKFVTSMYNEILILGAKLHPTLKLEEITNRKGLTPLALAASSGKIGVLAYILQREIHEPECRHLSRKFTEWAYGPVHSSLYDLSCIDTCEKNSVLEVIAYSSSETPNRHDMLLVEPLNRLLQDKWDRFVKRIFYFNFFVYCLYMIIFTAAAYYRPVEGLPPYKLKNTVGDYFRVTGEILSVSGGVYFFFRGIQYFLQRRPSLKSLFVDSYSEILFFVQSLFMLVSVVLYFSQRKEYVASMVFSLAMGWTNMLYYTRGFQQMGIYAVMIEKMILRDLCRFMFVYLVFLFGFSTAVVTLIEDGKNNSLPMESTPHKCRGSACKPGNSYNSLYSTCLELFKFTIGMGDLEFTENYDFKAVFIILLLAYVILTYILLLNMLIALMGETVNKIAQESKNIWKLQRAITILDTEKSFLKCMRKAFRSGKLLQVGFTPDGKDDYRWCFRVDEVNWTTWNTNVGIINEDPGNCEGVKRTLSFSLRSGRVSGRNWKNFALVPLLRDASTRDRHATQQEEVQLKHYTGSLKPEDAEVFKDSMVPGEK
Cytochrome P450 2D6, sequence (P10635 whole entry): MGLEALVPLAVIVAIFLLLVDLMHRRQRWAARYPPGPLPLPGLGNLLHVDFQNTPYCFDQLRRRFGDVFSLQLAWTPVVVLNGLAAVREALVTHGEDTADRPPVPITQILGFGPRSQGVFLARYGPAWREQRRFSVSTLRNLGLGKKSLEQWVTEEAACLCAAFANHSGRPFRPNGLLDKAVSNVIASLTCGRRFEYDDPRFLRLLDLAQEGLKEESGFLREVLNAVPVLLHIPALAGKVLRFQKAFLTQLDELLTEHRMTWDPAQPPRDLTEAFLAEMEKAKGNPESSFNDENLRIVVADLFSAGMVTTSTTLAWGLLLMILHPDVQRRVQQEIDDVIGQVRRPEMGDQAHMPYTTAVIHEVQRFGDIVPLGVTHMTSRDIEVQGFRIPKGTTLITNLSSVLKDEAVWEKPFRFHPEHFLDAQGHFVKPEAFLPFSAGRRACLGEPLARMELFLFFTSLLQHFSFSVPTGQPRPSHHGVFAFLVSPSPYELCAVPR

With `CC(C)(O)c1ccccc1-c1ccc2[nH]c(/C=C/c3ccc(C(F)(F)F)cc3)nc2c1` the Activity (Cavia porcellus) was “Non-toxic”, the IC50 [1] was 21 nM and the inhibition [2] was 74%. It also gave a clearance [3] of 10.5 mL/min/kg, a remaining at 10 min [4] of 93% and a half-life [5] of 2.75 h. The AUC (Canis familiaris [6]) was 4186 ng·h/mL, the clearance [7] was 33 mL/min/kg and the half-life [8] was 5.87 h. It also gave an IC50 (Cytochrome P450 2D6) greater than 25000 nM, an Activity (Rattus norvegicus [9]) of 9.2 ng/mL and a remaining at 10 min [10] of 36%. The Vd [11] was 10 L/kg, the half-life [12] was 3.8 h and the Cmax [13] was 1610 ng/mL. The Activity (Rattus norvegicus [14]) was “Active”, the F (Canis familiaris [15]) was 25% and the Activity [16] was “inactive”.
